Test results: ChEMBL document CHEMBL2034923, “3-aminopiperidine-based peptide analogues as the first selective noncovalent inhibitors of the bacterial cysteine protease IdeS” (J Med Chem, 2012)
The source made the active and inactive calls. No cut-off for these calls is given here. Where a SMILES comes first, the peptide text is derived from it.

Key:
Streptococcus pyogenes [1] = experiment: Inhibition of Streptococcus pyogenes His-tagged IdeS expressed in Escherichia coli BL21 using IgG1 as substrate at 30 mM incubated for 15 mins prior to substrate addition measured after 20 mins by SDS-PAGE analysis
How it was run: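 Tag-free IdeS (TEV-cleaved, repurified) preincubated 15 min at room temp with peptide or analogue (30 mM stock in 50% DMSO/phosphate pH 7.4), then IgG1 substrate added. Final IdeS 0.8 μM with 4.8×10^3 molar excess of compound. 20 min at 37 °C, quenched with iodoacetamide, IgG cleavage products detected by SDS-PAGE. Triplicates plus enzyme-free controls.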

Streptococcus pyogenes [2] = experiment: Inhibition of Streptococcus pyogenes His-tagged IdeS expressed in Escherichia coli BL21 using IgG1 as substrate at 30 mM incubated for 15 mins prior to substrate addition measured after 20 mins
How it was run: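 IdeS with tag removed (TEV cleavage, Ni2+ and size-exclusion repurification), stored in PBS. Enzyme preincubated 15 min at room temp with analogue (30 mM stock in 50% DMSO/phosphate pH 7.4) before adding human IgG1. Final IdeS 0.8 μM, analogue at 4.8×10^3 molar excess. 20 min at 37 °C, stopped with iodoacetamide. Triplicates, PBS-for-IdeS controls. Read by SPR as fraction of active IdeS from an IdeS standard curve.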

[3] = molecular target: T1, Streptopain (Streptococcus pyogenes) (UniProt P0C0J0); experiment: Inhibition of Streptococcus pyogenes 5448 SpeB using n-bezoyl-proline-phenylalanine-arginine-p-nitroanilide hydrochloride as substrate at 30 mM incubated for 15 mins prior to substrate addition measured after 30 mins by colorimetry
T1 sequence (whole entry): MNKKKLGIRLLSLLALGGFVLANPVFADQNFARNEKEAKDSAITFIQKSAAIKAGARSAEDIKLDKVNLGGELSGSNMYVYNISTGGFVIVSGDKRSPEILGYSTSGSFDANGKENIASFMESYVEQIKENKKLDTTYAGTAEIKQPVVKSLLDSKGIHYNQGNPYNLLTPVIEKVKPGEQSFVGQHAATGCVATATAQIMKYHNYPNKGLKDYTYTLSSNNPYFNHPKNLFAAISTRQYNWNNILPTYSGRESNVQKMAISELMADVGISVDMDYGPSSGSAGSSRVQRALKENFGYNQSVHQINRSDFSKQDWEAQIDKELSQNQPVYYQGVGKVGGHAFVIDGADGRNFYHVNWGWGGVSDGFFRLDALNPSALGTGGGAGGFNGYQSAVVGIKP
How it was run: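 SpeB purified from S. pyogenes 5448 culture supernatant (ammonium sulfate precipitation, ion exchange), activated with 2 mM DTT 30 min at 37 °C. Activated enzyme preincubated 15 min at room temperature with analogue (30 mM stock in 50% DMSO/phosphate pH 7.4; 4.8×10^3 molar excess over 0.28 μM final SpeB). Then 1 mM BPFA substrate in 0.1 M phosphate pH 6 added; OD405 change recorded. Activity expressed relative to uninhibited enzyme.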

Papain (Carica papaya) = molecular target: T2, Papain (Carica papaya) (UniProt P00784); experiment: Inhibition of papaya papain using Nalpa-benzoyl-DL-arginine 4-nitroanilide hydrochloride as substrate at 30 mM incubated for 10 mins prior to substrate addition measured after 2 hrs by colorimetry
T2 sequence (whole entry): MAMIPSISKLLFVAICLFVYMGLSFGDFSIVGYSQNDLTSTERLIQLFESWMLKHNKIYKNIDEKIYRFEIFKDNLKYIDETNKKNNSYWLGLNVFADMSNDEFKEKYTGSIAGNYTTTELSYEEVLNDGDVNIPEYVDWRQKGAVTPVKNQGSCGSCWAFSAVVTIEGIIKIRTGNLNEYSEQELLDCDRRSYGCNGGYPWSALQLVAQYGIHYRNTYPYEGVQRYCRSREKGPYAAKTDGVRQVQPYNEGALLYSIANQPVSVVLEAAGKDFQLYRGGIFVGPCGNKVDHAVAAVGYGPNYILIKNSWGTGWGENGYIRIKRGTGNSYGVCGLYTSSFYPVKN
How it was run: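 Papain in pH 6.2 phosphate buffer with 1.23 mM EDTA and 1.23 mM DTT, preincubated 10 min at room temp with compound (30 mM stock in 50% DMSO/phosphate pH 6.2). Final papain 0.9 μM, compound at 4.8×10^3 molar excess. Substrate added from 100 mM DMSO stock, 2 h at 37 °C, stopped with acetic acid, Abs405 read. Duplicates on two occasions. Activity relative to no-inhibitor control.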

[4] = Inhibition of Streptococcus pyogenes His-tagged IdeS expressed in Escherichia coli BL21 using IgG1 as substrate by SDS-PAGE analysis
How it was run: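 Ki by competitive-inhibition fit of initial velocities. 2 μM IdeS with repurified polyclonal IgG at 150, 100, 50, 20 or 10 μM, inhibitor at 5, 2, 0.5 mM or 5, 2.5, 1 mM. Initial cleavage read by non-reducing SDS-PAGE densitometry of IgG, single-cleaved IgG, F(ab')2 and 1/2Fc bands, weighted by mass.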

[5] = Selectivity ratio of Ki for Streptococcus pyogenes IdeS to Ki for papaya papain

For H-LLGGPS-OH, the inhibition (Streptococcus pyogenes [1]) was “inactive”.

In the case of `CC(C)C[C@H](N)C(=O)NCC(=O)NCC(=O)N1CCC[C@H]1C(=O)O` (H-LGGP-OH), the inhibition (Streptococcus pyogenes [2]) is reported as “Active” and the inhibition (Streptococcus pyogenes [1]) is reported as “inactive”.

With `CC(C)C[C@H](N)C(=O)N1CCC[C@@H](NCC(=O)N2CCC[C@H]2C(N)=O)C1` the inhibition [3] was “inactive” and the inhibition (Streptococcus pyogenes [2]) was “Active”.

In the case of `NCC(=O)N1CCC[C@@H](N2CCC[C@H]2C(N)=O)C1`, the inhibition (Streptococcus pyogenes [2]) is reported as “Active”.

In the case of `CC(C)C[C@H](NC(=O)[C@@H](N)CC(C)C)C(=O)NCC(=O)NCC(=O)O` (H-LLGG-OH), the inhibition [3] is reported as “Active”, the inhibition (Streptococcus pyogenes [2]) is reported as “Active” and the inhibition (Streptococcus pyogenes [1]) is reported as “inactive”.

For `CC(C)C[C@H](N)C(=O)NCC(=O)N1CCC[C@@H](N2CCC[C@H]2C(N)=O)C1`, the inhibition [3] was “Active”, the inhibition (Papain (Carica papaya)) was “Active” and the inhibition (Streptococcus pyogenes [2]) was “Active”.

In the case of H-PELLGGPS-OH, the inhibition (Streptococcus pyogenes [1]) is reported as “inactive”.

In the case of `CC(C)C[C@H](N)C(=O)N1CCC[C@H](NCC(N)=O)C1`, the inhibition [3] is reported as “inactive”, the inhibition (Papain (Carica papaya)) is reported as “inactive” and the inhibition (Streptococcus pyogenes [2]) is reported as “Active”.

In the case of `NCC(=O)N1CCC[C@H](N2CCC[C@H]2C(N)=O)C1`, the inhibition (Streptococcus pyogenes [2]) is reported as “Active”.

With `NCC(=O)NCC(=O)N1CCC[C@H]1C(=O)N[C@@H](CO)C(=O)O` (H-GGPS-OH) the inhibition (Streptococcus pyogenes [1]) was “inactive”.

With `CCN(CC(N)=O)[C@H]1CCCN(C(=O)[C@H](CC(C)C)NC(=O)[C@@H](N)CC(C)C)C1` the inhibition [3] was “Active” and the inhibition (Streptococcus pyogenes [2]) was “Active”.

With `CC(C)C[C@H](NC(=O)[C@@H](N)CC(C)C)C(=O)N1CCC[C@H](NCC(N)=O)C1` the inhibition [3] was “inactive” and the inhibition (Streptococcus pyogenes [2]) was “Active”.

For `NC(=O)CN[C@H]1CCCNC1`, the Ki [4] was 6.7 mM, the Ratio Ki [5] was 16 and the inhibition [3] was “inactive”. For the same compound, the inhibition (Papain (Carica papaya)) was “inactive” and the inhibition (Streptococcus pyogenes [2]) was “Active”.

In the case of `CCN(CC(N)=O)[C@@H]1CCCN(C(=O)[C@H](CC(C)C)NC(=O)[C@@H](N)CC(C)C)C1`, the inhibition [3] is reported as “Active” and the inhibition (Streptococcus pyogenes [2]) is reported as “Active”.

For `CC(C)C[C@H](N)C(=O)N1CCC[C@@H](NCC(N)=O)C1`, the Ki [4] was 5.7 mM, the Ratio Ki [5] was 16 and the inhibition [3] was “inactive”. For the same compound, the inhibition (Papain (Carica papaya)) was “inactive” and the inhibition (Streptococcus pyogenes [2]) was “Active”.

With `NC(=O)CN[C@@H]1CCCNC1` the inhibition [3] was “inactive”, the inhibition (Papain (Carica papaya)) was “inactive” and the inhibition (Streptococcus pyogenes [2]) was “Active”.

For `NC(=O)[C@@H]1CCCN1C(=O)CN[C@H]1CCCNC1`, the inhibition (Streptococcus pyogenes [2]) was “Active”.

In the case of `NCC(=O)NCC(=O)O` (H-Gly-Gly-OH), the inhibition (Streptococcus pyogenes [2]) is reported as “Active” and the inhibition (Streptococcus pyogenes [1]) is reported as “inactive”.

In the case of `NC(=O)[C@@H]1CCCN1C(=O)CN[C@@H]1CCCNC1`, the inhibition (Papain (Carica papaya)) is reported as “Active” and the inhibition (Streptococcus pyogenes [2]) is reported as “Active”.

For H-ELLGG-OH, the inhibition (Streptococcus pyogenes [1]) was “inactive”.

In the case of `CC(C)[C@H](NC(=O)[C@H](CO)NC(=O)[C@@H]1CCCN1C(=O)CN)C(=O)O` (H-GPSV-OH), the inhibition (Streptococcus pyogenes [1]) is reported as “inactive”.

In the case of `CC(C)C[C@H](NC(=O)[C@@H](N)CC(C)C)C(=O)N1CCC[C@@H](NCC(N)=O)C1`, the inhibition [3] is reported as “inactive” and the inhibition (Streptococcus pyogenes [2]) is reported as “Active”.

In the case of `CC(C)C[C@H](N)C(=O)NCC(=O)N1CCC[C@H](N2CCC[C@H]2C(N)=O)C1`, the inhibition [3] is reported as “Active” and the inhibition (Streptococcus pyogenes [2]) is reported as “Active”.

With `CC(C)C[C@H](N)C(=O)N1CCC[C@H](NCC(=O)N2CCC[C@H]2C(N)=O)C1` the inhibition [3] was “inactive”, the inhibition (Papain (Carica papaya)) was “Active” and the inhibition (Streptococcus pyogenes [2]) was “Active”.
